Source: publication PMC12669303 (Clinical Drug Investigation, 2025)
Read-outs that look alike come from different tables or passages of the source. Marks after values point to notes of the source that are not given here.

Experiments:
[1] = Safety and tolerability: treatment-emergent adverse events; type: in vivo, human (healthy Chinese adults)
Outline: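 Oral tablets were given fasted to three cohorts: 1 mg single (n=8), 4 mg single then 7-day once-daily (n=10), and 10 mg single (n=8). Safety covered TEAEs, hematology, blood chemistry, urinalysis, vital signs, weight, 12-lead ECG and physical examination. AEs were coded with MedDRA v25.0. The safety set was subjects with ≥ 1 dose and ≥ 1 postdose assessment, reported as n (%).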

[2] = system: serum urate; settings: Chinese patients with gout, cited from earlier work
[3] = Multiple once-daily oral dose pharmacokinetics of dotinurad in plasma; type: in vivo, human (healthy Chinese adults)
Outline: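 In the 4-mg cohort (n=10, screening serum urate ≥ 5.5 mg/dL), a single Day 1 dose was followed by a 3-day washout. The test compound was then given orally once daily on Days 4–10, each morning after a 10-h fast. Plasma sampled 0–72 h after the Day 10 dose was assayed by LC-MS/MS (LOQ 1 ng/mL). Parameters are noncompartmental, with accumulation relative to Day 1. Mean ± SD; tss,max median (min–max).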

[4] = Single oral dose pharmacokinetics of dotinurad in plasma, phase 1 study; type: in vivo, human (healthy Chinese adults); settings: for Vd/F / half-life / AUC(0-inf) / Cmax / Tmax: human, plasma
Outline: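 Healthy nonsmoking Chinese adults (18–45 y, weight ≥ 50 kg) took a single oral tablet dose (1 mg n=8, 4 mg n=10, 10 mg n=8) on Day 1 after a 10-h fast. Plasma was sampled 0–48 h, separated at 2000 g for 10 min at 4 °C, and stored at −80 °C. Samples had solid-phase pretreatment, then LC-MS/MS (LOQ 1 ng/mL). Noncompartmental parameters are mean ± SD, tmax median (min–max).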

[5] = Cohort A, 1 mg single dose, N = 8
[6] = Cohort A, 1 mg single dose, N = 8, determined as drug-related TEAE
[7] = Cohort B, 4 mg single and multiple doses, N = 10
[8] = Cohort C, 10 mg single dose, N = 8
[9] = 4 mg once daily for 7 days, Day 10, N = 10, mean ± SD
[10] = 4 mg once daily for 7 days, Day 10 vs Day 1, N = 10, mean ± SD

O=C(c1cc(Cl)c(O)c(Cl)c1)N1CS(=O)(=O)c2ccccc21 [Dotinurad]
dose dependence of TEAEs ([1]; 1, 4 and 10 mg cohorts): No dose-dependent TEAEs were observed
Number of subjects with at least one TEAE, any severity [1, 5]: 2 (25.0) n (%)
Number of subjects with at least one TEAE, mild [1, 5]: 2 (25.0) n (%)
Number of subjects with at least one TEAE, moderate [1, 5]: 0 n (%)
Number of subjects with at least one TEAE, severe [1, 5]: 0 n (%)
TEAE: Blood bilirubin increased (mild) [1, 5]: 0 n (%)
TEAE: Body temperature increased (mild) [1, 5]: 0 n (%)
TEAE: Alanine aminotransferase increased (mild) [1, 6]: 1 (12.5)^a n (%)
TEAE: Blood triglycerides increased (mild) [1, 6]: 1 (12.5)^a n (%)
Number of subjects with at least one TEAE, any severity [1, 7]: 2 (20.0) n (%)
Number of subjects with at least one TEAE, mild [1, 7]: 2 (20.0) n (%)
Number of subjects with at least one TEAE, moderate [1, 7]: 0 n (%)
Number of subjects with at least one TEAE, severe [1, 7]: 0 n (%)
TEAE: Alanine aminotransferase increased (mild) [1, 7]: 0 n (%)
TEAE: Blood bilirubin increased (mild) [1, 7]: 1 (10.0) n (%)
TEAE: Blood triglycerides increased (mild) [1, 7]: 0 n (%)
TEAE: Body temperature increased (mild) [1, 7]: 1 (10.0) n (%)
Number of subjects with at least one TEAE, any severity [1, 8]: 0 n (%)
Number of subjects with at least one TEAE, mild [1, 8]: 0 n (%)
Number of subjects with at least one TEAE, moderate [1, 8]: 0 n (%)
Number of subjects with at least one TEAE, severe [1, 8]: 0 n (%)
TEAE: Alanine aminotransferase increased (mild) [1, 8]: 0 n (%)
TEAE: Blood bilirubin increased (mild) [1, 8]: 0 n (%)
TEAE: Blood triglycerides increased (mild) [1, 8]: 0 n (%)
TEAE: Body temperature increased (mild) [1, 8]: 0 n (%)
Number of subjects with at least one TEAE, any severity ([1]; Total, all cohorts, N = 26): 4 (15.4) n (%)
Number of subjects with at least one TEAE, mild ([1]; Total, all cohorts, N = 26): 4 (15.4) n (%)
Number of subjects with at least one TEAE, moderate ([1]; Total, all cohorts, N = 26): 0 n (%)
Number of subjects with at least one TEAE, severe ([1]; Total, all cohorts, N = 26): 0 n (%)
TEAE: Alanine aminotransferase increased (mild) ([1]; Total, all cohorts, N = 26): 1 (3.8) n (%)
TEAE: Blood bilirubin increased (mild) ([1]; Total, all cohorts, N = 26): 1 (3.8) n (%)
TEAE: Blood triglycerides increased (mild) ([1]; Total, all cohorts, N = 26): 1 (3.8) n (%)
TEAE: Body temperature increased (mild) ([1]; Total, all cohorts, N = 26): 1 (3.8) n (%)
severity and outcome of TEAEs ([1]; all cohorts): All the TEAEs were mild and resolved without any treatment
fatal TEAE, serious TEAE, or TEAE leading to discontinuation of study drug ([1]; all cohorts, 1–10 mg): No fatal TEAE, serious TEAE, or TEAE leading to discontinuation of study drug was reported
subjects who experienced at least 1 TEAE ([1]; all cohorts, 4 of 26 subjects): 15.4%
subjects who experienced at least 1 TEAE ([1]; single and multiple doses of 4 mg (Cohort B), 2/10 subjects): 20.0%
subjects who experienced at least 1 TEAE ([1]; single dose 1 mg (Cohort A), 2/8 subjects): 25.0%
reduction of serum urate ([2]; 2 mg, Week 12): 37.9%
reduction of serum urate ([2]; 4 mg, Week 24): 45.9%
CLss/F [3, 9]: 0.923 ± 0.183 L/h
Css,av [3, 9]: 186 ± 31.8 ng/mL
Css,max [3, 9]: 397 ± 69.4 ng/mL
Css,min [3, 9]: 65.4 ± 22.1 ng/mL
tss,max ([3]; 4 mg once daily for 7 days, Day 10, N = 10, median (min–max)): 3.00 (2.00–6.00) h
Rac(AUC0–24h) accumulation ratio [3, 10]: 1.13 ± 0.121
Rac(Cmax) accumulation ratio [3, 10]: 1.09 ± 0.185
AUC ([3]; human, plasma, oral, 4 mg): 4470 ± 762 ng·h/mL
Vd/F ([3]; human, plasma, oral, 4 mg): 13.2 ± 1.64 L
half-life ([3]; human, plasma, oral, 4 mg): 10.1 ± 1.72 h
mean plasma concentration relative to the corresponding maximum concentration ([3]; within 72 h after Day 10 dose, 4 mg once daily for 7 days): below 1%
time at which mean plasma concentration reached maximum ([4]; across single oral doses of 1, 4 and 10 mg): 3.00 to 3.50 h
CL/F ([4]; across the single-dose range of 1–10 mg): 0.757 to 0.834 L/h
Vd/F ([4]; oral): 11.1 to 11.7 L
half-life ([4]; oral): ~10 h
AUC(0-inf) ([4]; po, 1 mg): 1360 ± 288 ng·h/mL
Cmax ([4]; po, 1 mg): 104 ± 18.5 ng/mL
Tmax ([4]; po, 1 mg): 3.5 h
Vd/F ([4]; po, 1 mg): 11.1 ± 2.06 L
half-life ([4]; po, 1 mg): 10.1 ± 1.26 h
AUC(0-inf) ([4]; po, 4 mg): 4890 ± 683 ng·h/mL
Cmax ([4]; po, 4 mg): 365 ± 35.2 ng/mL
Tmax ([4]; po, 4 mg): 3 h
Vd/F ([4]; po, 4 mg): 11.7 ± 1.12 L
AUC(0-inf) ([4]; po, 10 mg): 13600 ± 2480 ng·h/mL
Cmax ([4]; po, 10 mg): 964 ± 101 ng/mL
Tmax ([4]; po, 10 mg): 3 h
Vd/F ([4]; po, 10 mg): 11.6 ± 1.1 L
half-life ([4]; po, 10 mg): 10.9 ± 1.53 h
CL/F ([4]; single oral dose 1 mg, fasted, Cohort A, N = 8, mean ± SD): 0.764 ± 0.147 L/h
CL/F ([4]; single oral dose 4 mg, fasted, Cohort B Day 1, N = 10, mean ± SD): 0.834 ± 0.130 L/h
CL/F ([4]; single oral dose 10 mg, fasted, Cohort C, N = 8, mean ± SD): 0.757 ± 0.134 L/h
mean plasma concentration relative to the corresponding maximum concentration ([4]; within 48 h after single oral doses of 1 to 10 mg): below 10%
